Consider 19 molecules from ChEMBL document CHEMBL1681779, “Design, synthesis and docking study of 5-amino substituted indeno[1,2-c]isoquinolines as novel topoisomerase I inhibitors” (Bioorg Med Chem, 2011).

The source made the active and inactive calls. The calls are words filed in the database; no cut-off is given here. A value given as a limit tells only on which side of the number the result lay.

Usually IC50 stands for the concentration needed to halve the response being measured. High values mean weaker potency in that assay, low ones greater potency in that assay.

One assay concerns A549. As to the kind of experiment: Cytotoxicity against human A549 cells by sulforhodamine B assay. In general terms: In SRB staining, fixed cells bind dye roughly in proportion to their protein.
In a further assay the test system is Col2. As to the kind of experiment: Cytotoxicity against human Col2 cells by sulforhodamine B assay.
For a further assay, the system named is SNU-638. Nature of the assay: Cytotoxicity against human SNU638 cells by sulforhodamine B assay.
In a further assay the test system is HT-1080. As to the kind of experiment: Cytotoxicity against human HT1080 cells by sulforhodamine B assay.
The test system of the next assay is HL-60. Nature of the assay: Cytotoxicity against human HL60 cells by MTT assay. The class given is functional, cell-based. (Tetrazolium assays rely on reduction of a dye to a coloured formazan, in cell work by metabolically active cells.)
For assay [1], the target named is T1, DNA topoisomerase 1 (Homo sapiens) (UniProt P11387).
T1 sequence (whole entry): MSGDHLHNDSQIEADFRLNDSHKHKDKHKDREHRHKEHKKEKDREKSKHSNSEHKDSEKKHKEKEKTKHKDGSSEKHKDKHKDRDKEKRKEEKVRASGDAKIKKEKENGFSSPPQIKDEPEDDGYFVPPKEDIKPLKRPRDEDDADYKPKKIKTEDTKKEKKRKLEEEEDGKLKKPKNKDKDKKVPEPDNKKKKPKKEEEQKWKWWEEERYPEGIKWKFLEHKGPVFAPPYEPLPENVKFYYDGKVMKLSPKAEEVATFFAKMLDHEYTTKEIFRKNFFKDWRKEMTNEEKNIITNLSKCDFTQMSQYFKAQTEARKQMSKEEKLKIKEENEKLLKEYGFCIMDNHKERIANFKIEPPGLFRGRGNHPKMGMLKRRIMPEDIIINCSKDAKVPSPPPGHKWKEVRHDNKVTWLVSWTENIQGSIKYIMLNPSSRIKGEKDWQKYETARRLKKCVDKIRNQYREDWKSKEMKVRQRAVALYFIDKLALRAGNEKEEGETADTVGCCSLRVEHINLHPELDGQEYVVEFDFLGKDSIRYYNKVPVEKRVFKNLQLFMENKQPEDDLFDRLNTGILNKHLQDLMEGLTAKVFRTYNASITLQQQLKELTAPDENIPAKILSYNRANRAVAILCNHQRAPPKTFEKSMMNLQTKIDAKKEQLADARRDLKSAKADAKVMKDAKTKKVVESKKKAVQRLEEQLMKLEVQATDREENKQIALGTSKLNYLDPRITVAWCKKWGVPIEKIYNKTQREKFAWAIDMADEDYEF
As to the kind of experiment: Inhibition of DNA topoisomerase 1 relative to 0.1 uM camptothecin. Put shortly:
(§1)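 Relaxation assay with 500 ng supercoiled pBR322 DNA as substrate and 1 unit topo I. Reactions were run with or without compound, with camptothecin as reference, for 30 min at 37 °C.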

For assay [2], the target named is T1, DNA topoisomerase 1 (Homo sapiens). As to the kind of experiment: Inhibition of DNA topoisomerase 1-mediated supercoiled DNA relaxation at 0.1 mg/mL by agarose gel electrophoresis. Put shortly: as §1
For a further assay, the system named is SK-MEL-2. Nature of the assay: Cytotoxicity against human SK-MEL-2 cells at 0.001 mg/ml. The class given is functional, cell-based.

For the molecule `OC1c2ccccc2-c2nc(N3CCOCC3)c3ccccc3c21` (stereo unspecified), the IC50 with A549 is 93.3 µM; with Col2, greater than 100 µM; in the assay on SNU-638, greater than 100 µM; with HT-1080 it was greater than 100 µM; in the assay with HL-60, 99.2 µM.
With `NCCNc1nc2c(c3ccccc13)C(=O)c1ccccc1-2`, the inhibition result in assay [1] is “Active”. For the same molecule, the IC50 in the assay on A549 was found to be 0.85 µM; in the assay on Col2, 1.43 µM; with SNU-638, 1.68 µM; in the assay with HT-1080, 9.6 µM; with HL-60 it was 10.4 µM.
On to `CC(=O)OC1c2ccccc2-c2nc(N3CCOCC3)c3ccccc3c21` (stereo unspecified), for which the IC50 in the assay with A549 was found to be 8.3 µM; in the assay with Col2, 7.87 µM; in the assay on SNU-638, 6.99 µM; with HT-1080 it was 58.3 µM; with HL-60, 15.9 µM.
Take `CN1CCN(c2nc3c(c4ccccc24)C(=O)c2ccccc2-3)CC1`: the inhibition entry in assay [1] and in assay [2] was “Active” throughout. Also, the IC50 came out at 8.19 µM with A549; 7.77 µM in the assay with Col2; 7.98 µM with SNU-638; 5.36 µM with HT-1080; 6.35 µM in the assay with HL-60.
In the case of `CN1CCN(c2nc3c(c4ccccc24)C(O)c2ccccc2-3)CC1` (stereo unspecified), the IC50 in the assay with A549 amounted to 18.1 µM; in the assay on Col2, 28.3 µM; in the assay on SNU-638 it was 9.01 µM; in the assay on HT-1080 it was 4.87 µM; with HL-60, 13.4 µM.
With `CCCCCCC1(O)c2ccccc2-c2nc(N3CCN(C)CC3)c3ccccc3c21` (stereo unspecified), the inhibition entry in assay [1] was “Active”. In addition, the IC50 came to 7.21 µM in the assay on A549; 6.24 µM in the assay with Col2; 12.4 µM in the assay on SNU-638; 2.57 µM in the assay on HT-1080; 8.55 µM with HL-60.
`CCN1CCN(c2nc3c(c4ccccc24)C(O)c2ccccc2-3)CC1` (stereo unspecified): the IC50 stood at 20.9 µM in the assay with A549; 19.2 µM with Col2; 18.9 µM with SNU-638; 8.66 µM in the assay with HT-1080; 29.4 µM in the assay with HL-60.
Consider `CCCCNc1nc2c(c3ccccc13)Cc1ccccc1-2`, for which the IC50 with A549 stood at 27.7 µM; with Col2, 75.2 µM; in the assay with SNU-638, 22.2 µM; with HT-1080, 4.39 µM; in the assay on HL-60 it was 19.6 µM. In assay [2], the inhibition result was “Active”.
For the molecule `CC1c2ccccc2-c2c1c1ccccc1c(=O)n2C` (stereo unspecified), in the assay with SK-MEL-2, the outcome was Active.
As for `CN1CCCN(c2nc3c(c4ccccc24)Cc2ccccc2-3)CC1`, the IC50 with A549 came out at 5.46 µM; with Col2, 2.13 µM; with SNU-638 it was 8.24 µM; in the assay on HT-1080, 0.25 µM; in the assay with HL-60 it was 3.33 µM. The inhibition entry in assay [2] is “Active”.
Turning to `O=C1c2ccccc2-c2nc(N3CCOCC3)c3ccccc3c21`, the IC50 with A549 was greater than 100 µM; in the assay on Col2, 96.9 µM; in the assay on SNU-638, greater than 100 µM; in the assay with HT-1080 it was 69.2 µM; in the assay with HL-60, greater than 100 µM.
Consider `O=C1c2ccccc2-c2nc(N3CCNCC3)c3ccccc3c21`, for which the inhibition result in assay [1] and in assay [2] was “Active” throughout. In addition, the IC50 was found to be 8.52 µM with A549; 7.99 µM in the assay on Col2; 8.25 µM in the assay with SNU-638; 2.01 µM with HT-1080; 4.68 µM in the assay on HL-60.
In the case of `CCN1CCN(c2nc3c(c4ccccc24)Cc2ccccc2-3)CC1`, the IC50 was determined as 8.19 µM with A549; 7.74 µM in the assay with Col2; 3.25 µM in the assay on SNU-638; 19 µM in the assay on HT-1080; 9.98 µM in the assay with HL-60. In addition, the inhibition entry in assay [2] was “Active”.
On to `CN1CCN(c2nc3c(c4ccccc24)Cc2ccccc2-3)CC1`, for which the IC50 amounted to 11.4 µM in the assay on A549; 10.1 µM in the assay with Col2; 19.8 µM with SNU-638; 3.85 µM with HT-1080; 5.87 µM in the assay on HL-60. Also, the inhibition result in assay [2] was “Active”.
Turning to `CCCCNc1nc2c(c3ccccc13)C(=O)c1ccccc1-2`, the IC50 in the assay with A549 is greater than 100 µM; with Col2 it was greater than 100 µM; in the assay on SNU-638, greater than 100 µM; with HT-1080, 48.2 µM; in the assay on HL-60, greater than 100 µM.
`CN1CCCN(c2nc3c(c4ccccc24)C(=O)c2ccccc2-3)CC1`: the inhibition entry in assay [1] and in assay [2] was “Active” throughout. The IC50 in the assay with A549 turned out to be 1.05 µM; in the assay on Col2 it was 0.27 µM; in the assay with SNU-638, 1.36 µM; in the assay with HT-1080 it was 0.54 µM; with HL-60 it was 1.28 µM.
Turning to `c1ccc2c(c1)Cc1c-2nc(N2CCOCC2)c2ccccc12`, the IC50 in the assay on A549 was found to be 5.69 µM; with Col2 it was 4.42 µM; in the assay with SNU-638, 2.58 µM; in the assay on HT-1080, 1.24 µM; in the assay with HL-60, 8.65 µM. In addition, in assay [2], the inhibition entry is “Active”.
Regarding `CN1CCN(c2nc3c(c4ccccc24)C(C)(O)c2ccccc2-3)CC1` (stereo unspecified), the IC50 in the assay on A549 came out at 92.5 µM; in the assay with Col2, 58 µM; in the assay on SNU-638 it was 58.2 µM; with HT-1080, 22.2 µM; with HL-60, 79.9 µM.
For the molecule `CCN1CCN(c2nc3c(c4ccccc24)C(=O)c2ccccc2-3)CC1`, the inhibition entry in assay [1] and in assay [2] was “Active” in each case. The IC50 in the assay on A549 is 7.1 µM; with Col2 it was 6.45 µM; in the assay on SNU-638 it was 5.85 µM; with HT-1080 it was 1.23 µM; in the assay with HL-60, 4.21 µM.
